Measured values published in ChEMBL document CHEMBL1131249, “Antimalarial cyclic peroxy ketals” (J Med Chem, 1998).

Test system: Plasmodium falciparum
Assay: In vitro antimalarial activity against Plasmodium falciparum.
Format: functional, organism-based
In short: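 Method follows earlier published work. Each compound tested in quadruplicate. IC50 derived from fitted concentration–response curves. Artemisinin run as a concurrent control, with n = 20 for the control.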

`COC1(c2ccc(S(C)(=O)=O)cc2)C=CC2(CCCCCC2)OO1` (configuration not stated) showed an IC50 of 0.031 µM.

`COc1ccc(C2(OC)C=CC3(CCC3)OO2)cc1` (configuration not stated) gave an IC50 of 0.16 µM.

In the case of `COC1(c2ccc(S(C)(=O)=O)cc2)C=CC2(CCCCC2)OO1` (configuration not stated), the IC50 is reported as 0.056 µM.

`COC1(c2ccc(OC(F)(F)F)cc2)C=CC2(CCCCCC2)OO1` (configuration not stated) showed an IC50 of 0.061 µM.

For `COC1(c2ccccc2)C=CC2(CCCCCC2)OO1` (configuration not stated), the IC50 was 0.22 µM.

In the case of `COC1(c2ccc(F)cc2)C=CC2(CCCCCC2)OO1` (configuration not stated), the IC50 is reported as 0.085 µM.

Work on `CCc1ccc(C2(OC)C=CC3(CCCCCC3)OO2)cc1` (configuration not stated) yielded an IC50 of 0.18 µM.

`COC1(c2ccccc2)C=CC2(CCCC2)OO1` (configuration not stated) showed an IC50 of 0.19 µM.

`COC1(c2ccc([N+](=O)[O-])cc2)C=CC2(CCCCC2)OO1` (configuration not stated) was tested, and the IC50 was 0.046 µM.

With `COc1ccc(C2(OC)C=CC3(CCCCCC3)OO2)cc1` (configuration not stated) the IC50 was 0.21 µM.

`COC1(c2ccc(SC)cc2)C=CC2(CCCCC2)OO1` (configuration not stated) showed an IC50 of 0.16 µM.

`COC1(c2ccccc2)C=CC2(CCCCC2)OO1` (configuration not stated) showed an IC50 of 0.28 µM.

`CC(C)OC1(c2ccc(Cl)cc2)C=CC2(CCCCCC2)OO1` (configuration not stated) gave an IC50 of 1.1 µM.

Work on `COC1(c2ccc(Cl)cc2)C=CC2(CCCCC2)OO1` (configuration not stated) yielded an IC50 of 0.1 µM.

For `CC1(C)C=CC(O)(c2ccccc2)OO1` (configuration not stated), the IC50 was > 2.5 µM.

In the case of `COC1(c2ccc(Cl)cc2)C=CC2(CCCCCC2)OO1` (configuration not stated), the IC50 is reported as 0.058 µM.

In the case of `COC1(c2ccc(SC)cc2)C=CC2(CCCCCC2)OO1` (configuration not stated), the IC50 is reported as 0.078 µM.

`COC1(c2ccc(F)cc2)C=CC2(CCCCC2)OO1` (configuration not stated) was tested, and the IC50 was 0.2 µM.

In the case of `COc1ccc(C2(OC)C=CC3(CCCCC3)OO2)cc1` (configuration not stated), the IC50 is reported as 0.18 µM.

In the case of `COc1cc(C2(OC)C=CC3(CCCCCC3)OO2)cc(OC)c1OC` (configuration not stated), the IC50 is reported as 0.12 µM.

For `COC1(c2ccccc2)C=CC(C)(C)OO1` (configuration not stated), the IC50 was 1.1 µM.

`C[C@@H]1CC[C@H]2[C@@H](C)C(=O)O[C@@H]3O[C@@]4(C)CC[C@@H]1[C@]32OO4` [ARTEMISININ] showed an IC50 of 0.0084 µM.
